Measurements gathered from unrelated publications.
Lines come from different studies, so protocols differ.
Target: Focal adhesion kinase 1 (PTK2, Homo sapiens, UniProt Q05397)

Compound	test	setting	quantity	result
Cn1cc(-c2cc(F)cc(N3CCn4c(cc5c4CCCC5)C3=O)c2CO)cc(Nc2ccc(N3CCN(C4COC4)CC3)cn2)c1=O	enzyme activity, inhibitor	0.1 µM	inhibition	18%
N#CC1(c2ccccn2)CCN(Cc2cc(C(=O)O)c(=O)n3ccccc23)CC1	cell-free assay, competition with immobilised ligand	1 µM	remaining binding	100%
COc1ncccc1-c1cnn2ccc(N3CCN(C(=O)OC(C)C)CC3)nc12	binding, competition with immobilised ligand	1 µM	remaining binding	97%
Cc1nn(C)cc1-c1nc2c(N3CCN(Cc4ccc(Cl)cc4)CC3)c(Cl)cnc2[nH]1	binding, competition with immobilised ligand	1 µM	remaining binding	95%
C#Cc1n[nH]c2c(-c3cn(C(C)c4ccccn4)c(=O)[nH]c3=O)cc(F)cc12 (stereo not shown)	enzyme activity, inhibitor	1 µM	inhibition	5.6%
Cn1cc(-c2cccc(N3CCc4c(sc5c4CC(C)(C)C5)C3=O)c2CO)cc(Nc2ccncn2)c1=O	enzyme activity, inhibitor	1 µM	inhibition	3%
O=c1[nH]c2ccccc2n1C1CCN(Cc2ccc(-c3[nH]c4cc5ncnc5cc4nc3-c3ccccc3)cc2)CC1	cell-free assay	0.5 µM	remaining signal	108%
Nc1ncc(-c2nc(N3CCOCC3)nc(N3CCOCC3)n2)c(C(F)F)n1	binding, competition with immobilised ligand	10 µM	remaining binding	100%
CC(C)(C)c1cc(C=C(C#N)C#N)cc(Br)c1O	enzyme activity, inhibitor	0.5 µM	remaining activity	107%
Cn1cncc1[C@](O)(COc1ccc(C#N)cc1-c1ccc(OC(F)(F)F)cc1)c1ccc(C#N)cc1	cell-free assay, competition with immobilised ligand	1 µM	remaining binding	77%
